Reference: publication PMC9977399 (Chemical Science, 2023)

Key:
[1] = molecular target: T1, caspase 6 (Homo sapiens, UniProt P55212); assay: kobs/I inhibition parameter of AOMK inhibitors; format: biochemical; details: substrate Ac-VEID-ACC 100 μM, 37 °C
T1 sequence (P55212 24-179 limits assumed): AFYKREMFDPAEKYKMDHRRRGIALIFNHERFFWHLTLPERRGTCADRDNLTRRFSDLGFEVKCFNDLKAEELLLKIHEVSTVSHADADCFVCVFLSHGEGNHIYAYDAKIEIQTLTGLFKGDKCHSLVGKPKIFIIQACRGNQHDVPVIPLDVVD
T1 sequence (P55212 194-293 limits assumed): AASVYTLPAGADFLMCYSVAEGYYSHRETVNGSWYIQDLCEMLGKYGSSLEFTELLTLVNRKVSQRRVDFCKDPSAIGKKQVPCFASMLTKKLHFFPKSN
Procedure, shortened: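 Recombinant human caspase 6 was active-site titrated with zVAD-fmk and preactivated 15 min at 37 °C in sucrose/PIPES/NaCl/EDTA/DTT buffer, pH 7.2–7.4. Serial inhibitor dilutions with substrate were pre-equilibrated 15 min at 37 °C, then enzyme was added. ACC fluorescence (ex 355/em 460 nm) was read for 30 min from start under pseudo-first-order conditions. Second-order kobs/I: at least three independent runs, mean ± SD.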

[2] = tested on: lamin A processing in staurosporine-treated Jurkat T cells; assay: western blot of lamin A processing upon inhibitor treatment; format: cell-based, human; details: inhibitor 5 or 25 μM, 2 h preincubation, staurosporine 5 μM, 4 h
Procedure, shortened: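 Low-passage Jurkat T cells (100000 per 0.5 mL) were pretreated 2 h with inhibitor (5 or 25 μM, 1% DMSO; control 1% DMSO), then given staurosporine 5 μM for 4 or 8 h. Lysates were boiled in SDS/DTT and run on 4–12% Bis-Tris SDS–PAGE, then nitrocellulose, blocked with 2% BSA/TBS-T. Primary antibodies (caspase 3, PARP, caspase 6, lamin A/C; 1:1000, overnight 4 °C) were followed by fluorescent secondaries. Bands were quantified from 700/800 nm scans.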

[3] = molecular target: T2, caspase 9 (Homo sapiens, UniProt P55211); assay: kobs/I inhibition parameter of AOMK inhibitors; format: biochemical; details: substrate Ac-LEHD-ACC 100 μM, 37 °C
T2 sequence (P55211 1-315 limits assumed): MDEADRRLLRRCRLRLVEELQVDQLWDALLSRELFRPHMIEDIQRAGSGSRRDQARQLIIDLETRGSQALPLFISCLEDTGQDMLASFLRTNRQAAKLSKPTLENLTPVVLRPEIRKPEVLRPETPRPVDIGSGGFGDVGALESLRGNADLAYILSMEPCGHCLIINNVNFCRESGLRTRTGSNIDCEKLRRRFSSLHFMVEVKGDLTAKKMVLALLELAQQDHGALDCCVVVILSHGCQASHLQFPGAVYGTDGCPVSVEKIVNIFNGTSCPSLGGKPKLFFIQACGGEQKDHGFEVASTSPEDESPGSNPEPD
T2 sequence (P55211 331-416 limits assumed): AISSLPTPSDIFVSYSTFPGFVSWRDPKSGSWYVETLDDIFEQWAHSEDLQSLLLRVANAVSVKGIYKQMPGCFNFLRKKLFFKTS
Procedure, shortened: (§1)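 Recombinant human caspases 8, 9 or 10 were active-site titrated with zVAD-fmk and preactivated 15 min at 37 °C. Buffer: sucrose/PIPES/NaCl/EDTA/DTT, pH 7.2–7.4, plus 0.75 M sodium citrate to dimerise. Inhibitor dilutions were mixed with substrate and held 15 min at 37 °C before enzyme addition. Fluorescence (ex 355/em 460 nm) was followed 30 min; pseudo-first-order kobs/I from ≥3 experiments, mean ± SD.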

[4] = molecular target: T3, caspase 10 (Homo sapiens, UniProt Q92851); assay: kobs/I inhibition parameter of AOMK inhibitors; format: biochemical; details: substrate Ac-LEHD-ACC 100 μM, 37 °C
T3 sequence (Q92851 220-415 limits assumed): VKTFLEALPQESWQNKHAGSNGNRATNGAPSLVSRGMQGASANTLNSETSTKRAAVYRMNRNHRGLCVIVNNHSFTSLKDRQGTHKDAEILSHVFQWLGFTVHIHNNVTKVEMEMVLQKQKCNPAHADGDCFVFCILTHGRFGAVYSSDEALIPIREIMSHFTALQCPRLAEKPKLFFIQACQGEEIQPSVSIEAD
T3 sequence (Q92851 416-521 limits assumed): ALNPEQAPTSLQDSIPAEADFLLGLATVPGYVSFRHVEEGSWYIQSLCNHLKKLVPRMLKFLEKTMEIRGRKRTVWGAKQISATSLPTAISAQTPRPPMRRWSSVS
Procedure, shortened: as §1

[5] = molecular target: caspase 8 (Homo sapiens, UniProt Q14790); assay: kobs/I inhibition parameter of AOMK inhibitors; format: biochemical; details: substrate Ac-LEHD-ACC 100 μM, 37 °C
Procedure, shortened: as §1

[6] = tested on: lamin A processing in staurosporine-treated Jurkat T cells; assay: mass cytometry, anti-lamin A; format: cell-based, human; details: inhibitor 5 or 25 μM, 2 h preincubation, staurosporine 5 μM, 4 h
Procedure, shortened: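 Jurkat T cells (1,000,000 per 0.5 mL) were pretreated 2 h with inhibitor (5 or 25 μM), then given staurosporine 5 μM for 4 h. Cells were fixed in 4% PFA (20 min, 4 °C), Perm-S permeabilised and stained 2 h RT with metal-tagged antibodies (lamin A 142Nd, cleaved PARP 143Nd, caspase 6 159Tb, cleaved caspase 3 172Yb). Ir191/193 DNA stain followed; CyTOF acquisition within 12 h.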

[7] = molecular target: T1, caspase 6; assay: kinetic of AIE substrates; format: biochemical; details: caspases 3 and 6 at 10 nM or 50 nM, ex 312/em 450 nm, 30 min
Procedure, shortened: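 Recombinant human caspases 3 and 6 were active-site titrated with zVAD-fmk and used at 10 or 50 nM. Buffer: 10% w/v sucrose, 20 mM PIPES, 10 mM NaCl, 1 mM EDTA, 10 mM DTT, pH 7.2–7.4. Enzyme was preincubated 15 min, then added to AIE substrates from DMSO at varied final concentrations, 37 °C. Relative hydrolysis rate came from the linear fluorescence segment. At least three replicates, mean ± SD.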

Sequence of caspase 8 (Q14790 217-374 limits assumed): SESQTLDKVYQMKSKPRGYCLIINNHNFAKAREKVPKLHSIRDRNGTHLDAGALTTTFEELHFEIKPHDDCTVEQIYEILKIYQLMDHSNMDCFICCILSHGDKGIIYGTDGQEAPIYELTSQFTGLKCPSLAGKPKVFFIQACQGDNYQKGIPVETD
Sequence of caspase 8 (Q14790 385-479 limits assumed): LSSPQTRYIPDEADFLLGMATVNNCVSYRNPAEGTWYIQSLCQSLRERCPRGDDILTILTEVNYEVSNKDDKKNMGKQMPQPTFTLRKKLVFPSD

Row | Substance | potency toward caspase 6 (kobs/I, in words) [1] | prevention of lamin A cleavage (western blot) [2] | inhibition of apical caspase 9 (in words) [3] | inhibition of apical caspase 10 (in words) [4] | inhibition of apical caspase 8 (in words) [5] | effect on lamin A processing (mass cytometry) [6] | selectivity for caspase 6 over caspase 3 (AIE substrate hydrolysis) [7]
1 | Ac-hFVEID-AOMK | most potent inhibitors of caspase 6 | largely prevent lamin A | poor inhibitor | poor inhibitor | poor inhibitor | efficiently block lamin A processing | 
2 | Ac-EVEID-AOMK |  | only partially effective in preventing lamin A cleavage |  |  |  |  | 
3 | Ac-EVEhFD-AOMK | most potent inhibitors of caspase 6 | only partially effective in preventing lamin A cleavage |  |  |  |  | 
4 | Ac-EVEID-K(T PE )-NH2 [Ac-EVEID-K-TPE] |  |  |  |  |  |  | very high selectivity over caspase 3
